Most compounds without a hit are left out; they make up all but 6.8% or so of the library.
HER2 expr 66K = inhibitors of Her2 protein expression, primary screen, SKBR-3 cells, AlphaScreen, 66K library. Receptor tyrosine-protein kinase erbB-2 (Homo sapiens), P04626. SKBR-3 HER2 protein level, 18-24 h; active compounds read low. HER2 level % of control, % at 10 µM. actives 0.69% (n = 65,000). AID 645, 2007;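 active = HER2 level under 5% of the carrier-only control; inconclusive = no clear call, values can overlap the other calls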;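 note: 100% = DMSO carrier and 0% = 500 nM PU-H71 HSP90 inhibitor; lower value means stronger loss of Her2 protein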
Target sequence (P04626 whole entry, looked up): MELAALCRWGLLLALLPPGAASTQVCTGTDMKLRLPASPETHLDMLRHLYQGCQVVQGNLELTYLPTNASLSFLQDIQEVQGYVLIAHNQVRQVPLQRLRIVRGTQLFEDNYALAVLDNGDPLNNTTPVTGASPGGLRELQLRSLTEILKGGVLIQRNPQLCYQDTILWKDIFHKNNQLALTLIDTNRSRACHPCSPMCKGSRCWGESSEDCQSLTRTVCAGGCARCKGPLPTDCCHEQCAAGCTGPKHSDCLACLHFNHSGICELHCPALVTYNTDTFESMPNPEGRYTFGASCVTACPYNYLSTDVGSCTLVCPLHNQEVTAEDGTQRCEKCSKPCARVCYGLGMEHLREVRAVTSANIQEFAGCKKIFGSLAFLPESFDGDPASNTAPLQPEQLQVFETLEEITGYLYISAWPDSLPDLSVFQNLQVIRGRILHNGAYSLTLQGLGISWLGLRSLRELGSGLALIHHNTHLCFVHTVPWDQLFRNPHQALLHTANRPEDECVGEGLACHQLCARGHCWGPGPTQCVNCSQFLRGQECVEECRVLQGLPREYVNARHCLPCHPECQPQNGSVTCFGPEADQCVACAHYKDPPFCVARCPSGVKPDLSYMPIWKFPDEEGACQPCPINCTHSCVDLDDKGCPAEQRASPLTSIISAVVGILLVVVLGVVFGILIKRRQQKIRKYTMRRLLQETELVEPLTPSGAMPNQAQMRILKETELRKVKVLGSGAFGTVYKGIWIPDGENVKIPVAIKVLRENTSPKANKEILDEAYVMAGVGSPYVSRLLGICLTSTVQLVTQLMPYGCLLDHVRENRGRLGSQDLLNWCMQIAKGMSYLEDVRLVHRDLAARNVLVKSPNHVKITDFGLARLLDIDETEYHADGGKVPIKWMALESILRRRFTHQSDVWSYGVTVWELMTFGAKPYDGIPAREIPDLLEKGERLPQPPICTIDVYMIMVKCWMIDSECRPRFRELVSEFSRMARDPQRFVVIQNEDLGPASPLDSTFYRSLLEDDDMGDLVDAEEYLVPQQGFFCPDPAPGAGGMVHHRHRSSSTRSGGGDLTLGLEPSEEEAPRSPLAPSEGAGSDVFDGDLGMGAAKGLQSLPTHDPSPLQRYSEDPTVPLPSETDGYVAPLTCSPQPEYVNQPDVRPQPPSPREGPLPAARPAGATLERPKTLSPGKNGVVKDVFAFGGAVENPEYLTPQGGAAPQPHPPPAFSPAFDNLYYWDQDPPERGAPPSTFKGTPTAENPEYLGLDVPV
HEK293 NFkB inh = inhibitors of PMA/ionomycin-induced NF-kB reporter, primary screen, antigen receptor NF-kB inhibitor project, cell-based, HEK-293 luciferase reporter, luminescence | inhibition, % at 3 µM | HEK-293 NF-kB luciferase reporter | AID 465, 2006 | actives 0.21% (n = 62,000);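 active = inhibition above the mean of all tested compounds plus 3 SD, cut at about 40% in these data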;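 note: 0% = stimulated DMSO wells and 100% = 10 µM reference inhibitor 5653914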
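Timing: 1 h pretreatment, 16 h stimulation, 37 °C; system: HEK-293 cells with stable firefly luciferase reporter driven by four HIV NF-kB elements; doses: 3 µM once, 0.30% DMSO; measured by: luciferase luminescence; control set: DMSO and 10 µM reference inhibitor; repeats: single test; reagent: PMA plus ionomycin mix as NF-kB-activating stimulus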
M1 agonist = M1 muscarinic receptor agonists, primary screen, CHO-M1 cells, Fluo-4 calcium, agonist mode | B-score at 10 µM | actives 3% (n = 64,000) | AID 626, 2007 | Fluo-4 calcium fluorescence; active compounds read high | Muscarinic acetylcholine receptor M1;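 active = fluorescence rise, raw or as B-score row- and column-corrected plate score, outside the 99.7% band of its plate's samples, either direction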
M1 antag = antagonists of rat M1 muscarinic receptor | Muscarinic acetylcholine receptor M1 (Rattus norvegicus), P08482 | CHO-M1 cells, Fluo-4 calcium, ACh EC80 antagonist mode; active compounds read low | B-score at 10 µM | actives 3.4% (n = 64,000);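 active = calcium fluorescence response, raw or row-and-column corrected B-score, differing from the plate sample mean either way at a set confidence level, mostly lower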
DUSP1 inh = MKP-1 phosphatase inhibitors, primary screen, biochemical, in vitro | recombinant MKP-1, OMFP hydrolysis fluorescence | inhibition, %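 (compounds tested at a single concentration somewhere between 10 and 100 µM)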 | actives 0.15% (n = 65,000);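 active = inhibition above about 50%, limit read from the data; inconclusive = inhibition over screen mean plus 3 SD, below that limit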;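 note: 0% = DMSO max control wells and 100% = wells with enzyme stopped by NaOH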
Cdc25B block = inhibitors of Cdc25B phosphatase catalytic domain, primary screen, biochemical, OMFP fluorescence. M-phase inducer phosphatase 2 (Homo sapiens), P30305. inhibition, %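 (compounds tested at 10 µM final in the well)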. recombinant Cdc25B, OMFP fluorescence Ex485/Em525. actives 0.1% (n = 65,000); in the data active = inhibition above about 50%
M1 agonist conf = rat M1 muscarinic receptor agonists, confirmation, CHO-M1 cells, Fluo-4 calcium, duplicate retest | shares compounds with M1 agonist | Fluo-4 calcium fluorescence, agonist mode; actives lie on both sides | fluorescence change (max-min) at 10 µM | actives 19% (n = 1,700) | AID 1488, 2009;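 active = fluorescence change differs from the solvent-only DMSO control mean at a set confidence level in both duplicate runs; inconclusive = differs from solvent-only control mean in just one of two runs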;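 note: an EC20 dose of acetylcholine follows compound addition during the same imaging run; raw fluorescence intensity difference in instrument units with no normalization to controls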
M4 ag counter = agonist activity at rat M4 receptor, confirmation, counter-screen for M1 allosteric modulator project, cell-based, agonist mode; shares compounds with M1 agonist; CHO M4/Gqi5 cells, Fluo-4 calcium fluorescence; actives lie on both sides; fluorescence change (max-min) at 10 µM; actives 9% (n = 1,700); AID 1741, 2009;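 active = fluorescence change differing from the plate's solvent-only control wells at 99.7% confidence in both duplicates, whether higher or lower; inconclusive = differs from solvent controls in only one of two duplicates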
* hit, by the source's call; u = inconclusive; x = not tested or not shown.

SMILES | HER2 expr 66K | HEK293 NFkB inh | M1 agonist | M1 antag | DUSP1 inh | Cdc25B block | M1 agonist conf | M4 ag counter
CCOC(=O)C1CCCN(CC(=O)NC2=Nc3ccccc3N=C(C)C2c2ccccc2)C1 (configuration not stated) | 102 | 10 | 7.4* | 0.41 | 2 | -19 | -31* | -50
N#CC1=C(N)SC(N)=C(C#N)C1CCC1CCCCC1 | 61 | -5 | 6.3* | 0.063 | 21 | 3 | 12 | 17
CCCN(S(=O)(=O)c1ccc(OCC)cc1)S(=O)(=O)c1cccs1 | 92 | 17 | 2.1* | -0.094 | -1 | -15 | u | -37
COc1ccc(N2CCN(C(=O)c3ccc(NS(=O)(=O)c4ccc(F)c(F)c4)cc3)CC2)cc1 | 95 | 13 | 2.3* | -0.24 | 36 | -5 | -8.5 | -35
CC(=O)C1=C(C)NC(C)=C(C(C)=O)C1c1ccc(-c2ccccc2Cl)o1 | 87 | 0 | 0.74 | 0.0058 | -6 | -8 | x | x
Cc1nc2ccccc2c2oc(C(=O)NCc3ccc4c(c3)OCO4)cc12 | 86 | 2 | 2.6* | -2* | u | 1 | -8.3 | -35
N#Cc1cnc2sc3ccccc3n2c1=N | 89 | x | -2.4* | -0.1 | -6 | 7 | 36 | -10
O=C(CN1c2cccc3cccc(c23)S1(=O)=O)NCc1ccc2c(c1)OCO2 | 87 | 2 | 21* | -4* | 11 | -3 | 48 | -18
Cc1cc(-n2c(C)cc(C(=O)CSc3ncnc4ccccc34)c2C)no1 | 81 | 40* | 7* | -1.4 | 27 | -27 | -5.4 | u
OCCCc1nc2n(n1)C(c1ccccc1Cl)C=C(c1cccs1)N2 (configuration not stated) | 112 | 17 | 33* | 0.36 | 8 | 17 | 206* | 197*
Cc1ccc2nc(NC3=NCN(Cc4cccnc4)CN3)nc(C)c2c1 | 94 | 4 | 0.25 | 0.63 | -7 | 1 | x | x
O=c1c2cn[nH]c2[nH]c(=S)n1-c1ccccc1F | 74 | 12 | -0.077 | 0.2 | 29 | 5 | x | x
Cn1nnnc1SCc1csc(Nc2ccccc2)n1 | 122 | -8 | -0.75 | -0.054 | 23 | -9 | x | x
CC(=O)Nc1ccc2c(c1)nc(CCN1CCN(C)CC1)n2C | 78 | 16 | -0.21 | 0.0065 | 35 | 5 | x | x
Cc1ccc(CSC2=NCCN2C(=O)C2CC2)cc1 | 86 | 11 | 1.3 | 0.21 | 6 | 0 | x | x
COc1ccc(S(=O)(=O)Cc2ccc(C(=O)N3CCN(c4ccc(Cl)cc4)CC3)o2)cc1 | 82 | 11 | 2.3* | -0.46 | 15 | 4 | -4.3 | -10
O=C(NCc1ccco1)c1sc(=S)n2c1[nH]c(=O)c1ccccc12 | 103 | 12 | 12* | -2 | 7 | -9 | 53 | 35
COc1cccc(NC(=O)C2CCCN(S(=O)(=O)c3cccc4cccnc34)C2)c1 (configuration not stated) | 94 | 9 | 3.1* | 0.15 | -1 | -20 | u | -25
Cc1ccc(Cn2c3ccccc3c3cn[nH]c(=O)c32)cc1 | 100 | 12 | 0.68 | 1 | -4 | -6 | x | x
CCN1CCN(Cc2coc3ccc(C)cc3c2=O)CC1 | 119 | 12 | 0.012 | -0.26 | -5 | -4 | x | x
CC(C)Cn1c(N)c(C(=O)CSc2ccc3c(c2)OCCO3)c(=O)n(C)c1=O | 107 | 38 | 3.9 | -0.035 | 25 | -1 | x | x
Cc1cccc(N2CCN(C(=O)c3cc4c(=O)n(C)c5ccccc5c4n3C)CC2)c1C | 74 | 18 | -0.67 | 0.6 | -7 | 1 | x | x
CCOc1ccc(N2CC(C(=O)Nc3ccccc3F)CC2=O)cc1 (configuration not stated) | 88 | -2 | -0.017 | -0.39 | -2 | -2 | x | x
Clc1ccc(Cc2noc(-c3cccs3)n2)cc1 | 134 | 5 | -0.43 | 1.2 | 6 | 3 | x | x
CN(C)CCOc1ccccc1Cc1ccccc1 | 87 | x | 33* | -6.4* | 39 | -19 | -3 | -30
SMILES | HER2 expr 66K | HEK293 NFkB inh | M1 agonist | M1 antag | DUSP1 inh | Cdc25B block | M1 agonist conf | M4 ag counter
CN1CCN(c2ncnc3c2cnn3-c2ccc(Cl)cc2)CC1 | x | -24 | 2.9* | -1.1 | 6 | -3 | u | -53
CCOC(=O)C1=C(c2ccccc2)N=C2SCC(=O)N2C1c1ccc2c(c1)OCO2 (configuration not stated) | 102 | -10 | -0.05 | 1.1 | 15 | -7 | x | x
COc1ccc(CCNc2ncnc3c2oc2ccccc23)cc1OC | 57 | 37 | 7.1* | -4.1* | -7 | 7 | 17 | 4.6
O=C1OCc2cc(NC(=O)C3COc4ccccc4O3)ccc21 (configuration not stated) | 92 | 0 | -0.43 | -0.24 | -2 | -5 | x | x
CC(O)c1cc2c(cc1NC(=O)c1cnn3c1NC(c1ccco1)CC3C(F)(F)F)OCO2 (configuration not stated) | x | 12 | 0.044 | -1.9 | -10 | -10 | x | x
CC1C2C(C)N(C)C(=O)N(C)C2N(C)C(=O)N1C (configuration not stated) | 84 | 11 | -0.23 | 0.0052 | 7 | -9 | x | x
Cc1ccc(C(=O)OCc2nnc(-c3ccccc3)o2)o1 | 108 | 6 | 0.67 | -2.4 | 8 | 3 | x | x
CCOc1ccc(-c2nc(CSCC(=O)N3CCN(C(=O)c4ccco4)CC3)c(C)o2)cc1 | 103 | -10 | -3.5* | -0.36 | -1 | -3 | u | -42
Cn1c(=O)n(CCN2CCOCC2)c(=O)c2c1nc1n2CCN1c1ccccc1 | 118 | 3 | 2.1 | -0.076 | 5 | -27 | x | x
COc1ccc(C)cc1S(=O)(=O)Nc1ccccc1C | 87 | 15 | -0.031 | 0.16 | -8 | 1 | x | x
CCOc1ccc(C2=[N+]([O-])C(C)(C)N(O)C2(C)C)cc1 | 92 | 10 | 3.6* | 2.7* | -6 | -4 | -20 | u
Cn1cc(C(=O)c2ccc(F)cc2)cc1-c1nc2ccccc2n1C | 85 | 10 | 3.2* | -2 | -2 | -5 | -8.5 | u
